In ChEMBL document CHEMBL3792364, “Identification and biological activity of 6-alkyl-substituted 3-methyl-pyridine-2-carbonyl amino dimethyl-benzoic acid EP4 antagonists” (Bioorg Med Chem Lett, 2016):
≈ marks a conversion by molar mass, not a printed value.

Assays:
[1] = target: T1, Prostaglandin E2 receptor EP4 subtype (Homo sapiens, UniProt P35408); experiment: Antagonist activity against EP4 in human whole blood assessed as reversal of PGE2-mediated suppression of LPS-induced TNF-alpha production preincubated for 30 mins followed by LPS stimulation measured after 20 to 24 hrs by enzyme immunoassay; assay type: tissue-based
T1 sequence (P35408 whole entry): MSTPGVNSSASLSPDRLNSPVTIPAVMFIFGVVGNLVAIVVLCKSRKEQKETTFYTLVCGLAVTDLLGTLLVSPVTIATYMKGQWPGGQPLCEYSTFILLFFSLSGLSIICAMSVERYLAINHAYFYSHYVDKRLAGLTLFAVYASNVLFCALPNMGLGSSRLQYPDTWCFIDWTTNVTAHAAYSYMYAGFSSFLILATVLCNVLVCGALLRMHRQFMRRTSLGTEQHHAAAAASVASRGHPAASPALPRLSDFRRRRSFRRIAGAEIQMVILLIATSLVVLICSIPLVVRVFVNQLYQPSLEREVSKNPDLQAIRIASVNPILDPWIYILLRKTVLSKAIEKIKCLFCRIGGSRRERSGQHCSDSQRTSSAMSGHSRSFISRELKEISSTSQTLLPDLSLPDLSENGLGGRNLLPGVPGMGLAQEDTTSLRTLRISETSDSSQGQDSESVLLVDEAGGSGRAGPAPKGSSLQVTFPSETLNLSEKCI
How it was run: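 Pooled blood from donors free of NSAIDs or celecoxib for 48 h and of glucocorticoids for 2 weeks. Blood pretreated 30 min at 37 °C, 5% CO2 with compound in DMSO (7-point curve, triplicate). LPS […] ± 10 nM PGE2 (final) added, then incubated 20–24 h. Plasma TNFα read at A450-A650. IC50 from sigmoidal nonlinear fit; geometric mean of independent runs.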

[2] = Aqueous solubility of compound at pH 6 at 2 mM after 20 hrs by HPLC; assay type: physicochemical; settings: aqueous medium
How it was run: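 Samples in DMSO dried 12 h, then redissolved at pH 6 at a 2 mM target concentration. Stirred 20 h, filtered through 0.7 µm GF filter. Filtrate concentration measured by HPLC against a DMSO standard curve.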

[3] = target: T1, Prostaglandin E2 receptor EP4 subtype; experiment: Antagonist activity against human EP4 expressed in HEK293 cells assessed as inhibition of PGE2-stimulated production of cAMP incubated for 20 mins by HTRF assay; assay type: functional, cell-based

Structure (SMILES)	IC50 [1]	solubility at 20 h, 2000 µM [2]	IC50 [3]
Cc1ccc(N2CCC(O)CC2)nc1C(=O)Nc1c(C)ccc(C(=O)O)c1C	1450 nM	784 µg/mL (≈ 2040 µM)	19.5 nM
Cc1ccc(N2CCC(F)(F)CC2)nc1C(=O)Nc1c(C)cc(C(=O)O)cc1C	1160 nM		1.61 nM
Cc1ccc(N2CCCC(CO)C2)nc1C(=O)Nc1c(C)cc(C(=O)O)cc1C (configuration not stated)	1450 nM		16.5 nM
